Data from publication PMC3178738 (Bioconjugate chemistry, 2011).
Entries after “also recorded” stand apart in the source; their conditions may differ.

Key:
[1] = Stability of the aluminum chelates in PBS; type: physicochemical; conditions: chemical stability, pH 7.4, 37 °C
How it was run: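 Al–OH and Al–F chelates of the test chelator, made by reacting it with AlCl3 or AlF3, were incubated in PBS, pH 7.4, at 37 °C. Aluminum loss (demetalation) was followed by RP-HPLC at 3 h, 12 h and 24 h.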

[2] = animal studies, cited from earlier work

AlF(NODA-MPAA) [compound 3]
time stable in PBS [1]: over 24 h
loss of aluminum (demetalation) ([1]; 24 h, RP-HPLC): no detectable loss of aluminum; also recorded: no signs of demetalation

AlOH(NODA-MPAA) [compound 2]
demetalation ([1]; 3 h, RP-HPLC): 23%
demetalation ([1]; 12 h, RP-HPLC): 61%

NODA-MPAA-D-Lys(HSG)-D-Tyr-D-Lys(HSG)-NH2 [IMP485]
presence in the bone ([2]; kit formulated IMP485, supporting in vivo stability): negligible
clearance from the body ([2]; kit formulated IMP485): rapid clearance from the body via the kidneys
